Test results from ChEMBL document CHEMBL3286301, “Solving time-dependent CYP3A4 inhibition for a series of indole-phenylacetic acid dual antagonists of the PGD(2) receptors CRTH2 and DP” (Bioorg Med Chem Lett, 2014).

Assays:
[1] = biological target: T1, Prostaglandin D2 receptor (Homo sapiens, UniProt Q13258); assay: Displacement of [3H]-PGD2 from human DP receptor expressed in HEK293 cells in presence of 50% human plasma by scintillation counting; format: cell-based
T1 sequence (Q13258 whole entry): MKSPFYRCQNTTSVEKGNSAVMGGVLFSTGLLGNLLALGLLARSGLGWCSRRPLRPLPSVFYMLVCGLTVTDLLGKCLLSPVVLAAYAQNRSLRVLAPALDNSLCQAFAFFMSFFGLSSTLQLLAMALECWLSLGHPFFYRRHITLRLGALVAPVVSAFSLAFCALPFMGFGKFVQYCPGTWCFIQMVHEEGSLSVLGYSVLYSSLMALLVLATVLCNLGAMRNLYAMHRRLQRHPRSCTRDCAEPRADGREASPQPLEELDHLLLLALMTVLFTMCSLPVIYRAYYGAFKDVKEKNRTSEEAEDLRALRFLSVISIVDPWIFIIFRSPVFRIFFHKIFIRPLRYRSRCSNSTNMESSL
Summary of the method: (§1)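 Radioligand binding: displacement of ³H-PGD2 from receptor expressed on HEK 293 cells. Run either in buffer with 0.5% bovine serum albumin or in 50% human plasma. IC50 values are the average of at least two experiments.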

[2] = biological target: T2, Prostaglandin D2 receptor 2 (Homo sapiens, UniProt Q9Y5Y4); assay: Displacement of [3H]-PGD2 from human CRTH2 expressed in HEK293 cells in presence of 50% human plasma by scintillation counting; format: cell-based; summary of the method: as §1
T2 sequence (Q9Y5Y4 whole entry): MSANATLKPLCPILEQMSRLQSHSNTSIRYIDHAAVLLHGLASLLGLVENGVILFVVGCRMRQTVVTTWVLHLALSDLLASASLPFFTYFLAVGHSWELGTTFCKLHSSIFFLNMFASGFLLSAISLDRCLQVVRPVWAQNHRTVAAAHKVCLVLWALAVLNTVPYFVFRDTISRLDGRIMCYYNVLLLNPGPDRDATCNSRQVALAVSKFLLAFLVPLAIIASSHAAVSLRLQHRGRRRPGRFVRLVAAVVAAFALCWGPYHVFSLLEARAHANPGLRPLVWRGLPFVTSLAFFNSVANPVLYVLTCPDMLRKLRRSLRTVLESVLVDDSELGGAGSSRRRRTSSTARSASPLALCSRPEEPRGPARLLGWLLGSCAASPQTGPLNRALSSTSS

[3] = biological target: CYP3A4 (Homo sapiens, UniProt P08684); assay: Time dependent inhibition of human liver microsome CYP3A4 activity assessed as percentage remaining activity by measuring 6-beta-OH-testosterone formation at 15 uM for 15 mins using 200 uM testosterone as a substrate by LC/MS/MS analysis; format: ADME; settings: liver microsomes, probe testosterone, read-out: Activity
Summary of the method: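 Pooled human liver microsomes (1.0 mg/mL) in 100 mM potassium phosphate, pH 7.4, preincubated with compound (15 µM) and 1 mM NADPH for 15 min. Then diluted 1:10 into a secondary incubation with 200 µM testosterone (saturating) plus 1 mM NADPH for 20 min. Stopped with acetonitrile containing deuterated internal standard. 6β-OH-testosterone measured by LC/MS/MS; % remaining activity reported. Average of at least two experiments.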

[4] = biological target: T1, Prostaglandin D2 receptor; assay: Displacement of [3H]-PGD2 from human DP receptor expressed in HEK293 cells in buffer solution with 0.5% bovine serum albumin by scintillation counting; format: cell-based; summary of the method: as §1
[5] = biological target: T2, Prostaglandin D2 receptor 2; assay: Displacement of [3H]-PGD2 from human CRTH2 expressed in HEK293 cells in buffer solution with 0.5% bovine serum albumin by scintillation counting; format: cell-based; summary of the method: as §1

Chain of CYP3A4 (P08684 whole entry): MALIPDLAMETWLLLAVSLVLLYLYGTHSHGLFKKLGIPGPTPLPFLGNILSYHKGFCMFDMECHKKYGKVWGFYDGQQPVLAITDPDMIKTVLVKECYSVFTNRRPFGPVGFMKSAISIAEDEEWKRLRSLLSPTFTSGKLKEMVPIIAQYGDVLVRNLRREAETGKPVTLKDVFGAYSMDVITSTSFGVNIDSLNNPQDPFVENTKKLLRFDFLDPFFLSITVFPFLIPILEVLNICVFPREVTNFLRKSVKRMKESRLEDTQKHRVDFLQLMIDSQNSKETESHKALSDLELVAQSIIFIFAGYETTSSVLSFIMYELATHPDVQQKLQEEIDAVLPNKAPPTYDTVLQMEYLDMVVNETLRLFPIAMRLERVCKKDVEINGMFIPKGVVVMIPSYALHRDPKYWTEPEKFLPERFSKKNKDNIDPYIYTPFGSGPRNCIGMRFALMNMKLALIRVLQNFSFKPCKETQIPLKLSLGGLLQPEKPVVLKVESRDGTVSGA

SMILES	IC50 [1] [nM]	IC50 [2] [nM]	activity at 0.25 h, 15 µM [3] [%]	IC50 [4] [nM]	IC50 [5] [nM]
COc1cc(CC(=O)O)ccc1Oc1ccc2[nH]c(C3CC3)cc2c1NS(=O)(=O)c1ccc(Cl)cc1Cl	350	25	41	74	8
COc1cc(CC(=O)O)ccc1Oc1ccc2c(cc(C)n2C)c1NS(=O)(=O)c1ccc(Cl)cc1Cl	76	56	28	27	22
COc1cc(CC(=O)O)ccc1Oc1ccc2[nH]c(C)c(Cl)c2c1NS(=O)(=O)c1ccc(Cl)cc1Cl			87	1100	220
COc1cc(CC(=O)O)ccc1Oc1ccc2c(c1NS(=O)(=O)c1ccc(Cl)cc1Cl)CC(=O)N2	1300	31	103	17	3

Next, values leading:

IC50 [1] [nM]	IC50 [2] [nM]	activity at 0.25 h, 15 µM [3] [%]	IC50 [4] [nM]	IC50 [5] [nM]	SMILES
110	48	38	62	32	COc1cc(CC(=O)O)ccc1Oc1ccc2[nH]c(CC(C)C)cc2c1NS(=O)(=O)c1ccc(Cl)cc1Cl
		81	8400	32	COc1cc(CC(=O)O)ccc1Oc1ccc2[nH]c(C(C)(C)C)cc2c1NS(=O)(=O)c1ccc(Cl)cc1Cl
130	110	79	45	57	CCCc1cc2c(NS(=O)(=O)c3ccc(Cl)cc3Cl)c(Oc3ccc(CC(=O)O)cc3OC)ccc2[nH]1
130	130	73	82	27	COc1cc(CC(=O)O)ccc1Oc1ccc2[nH]c(C#N)cc2c1NS(=O)(=O)c1ccc(Cl)cc1Cl
